Data on four compounds can be found in PMC9768356 (iScience, 2022).

The subject of one data set is Areg. Briefly: Areg protein in BMDMs. As to conditions: n = 4 per group. The data set is classed as cell-based, mice. In outline: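 BMDMs: bone marrow cells from mouse hind legs, erythrocytes lysed, grown in DMEM with 10% FBS and 10 ng/mL GM-CSF at 37°C and 5% CO2. Non-adherent cells replated after 24 h and cultured 7 days, medium changed every 3 days. Cells were infected with E. coli and harvested at 12 h. Iron-loading agent 100 μM for 20 h or iron chelator 100 μM for 12 h. Lysis in RIPA, BCA protein assay, 20 or 40 μg on 12% SDS-PAGE, PVDF. Anti-Areg 1:1000 with β-actin loading control (1:5000), HRP secondaries 1:5000, ECL detection. Supernatant Areg by ELISA. n = 4 per group.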

Another data set has as its system YAP. Briefly: YAP activation in BMDMs. The data set is classed as cell-based, mice. The following applies: E. coli 12 h, n = 4 per group. In outline:
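Bone marrow cells from Fpn^flox/flox or Fpn^LysM/LysM mice were erythrocyte-lysed and grown in DMEM/10% FBS with 10 ng/mL GM-CSF. Nonadherent cells were replated after 24 h and cultured 7 days, with medium changed every 3 days. Cells were infected with E. coli (12 h) with DFO (100 μM, 12 h). Lysates were blotted for P-YAP and YAP (1:1000 each) with a β-actin control (1:5000); n = 4.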

The conditions of data set [1]: cited from earlier work.

As for `CC(=O)N(O)CCCCCNC(=O)CCC(=O)N(O)CCCCCNC(=O)CCC(=O)N(O)CCCCCN` [DFO, desferrioxamine], in the data set on Areg (Fpn^LysM/LysM BMDMs, E. coli 12 h, DFO 100 μM, 12 h), the “protein levels of Areg, Fpn^LysM/LysM BMDMs, DFO” value is “decreased YAP activity and the protein levels of Areg”. In addition, in the data set on Areg (Fpn^flox/flox BMDMs, E. coli 12 h, DFO 100 μM, 12 h), the “protein levels of Areg, Fpn^flox/flox BMDMs, DFO” value was “decreased YAP activity and the protein levels of Areg”. Further, the “YAP activity, Fpn^LysM/LysM BMDMs, DFO” value in the data set with YAP (Fpn^LysM/LysM BMDMs, DFO 100 μM, 12 h) is given as “decreased YAP activity”. Also, the “YAP activity, Fpn^flox/flox BMDMs, DFO” value in the data set with YAP (Fpn^flox/flox BMDMs, DFO 100 μM, 12 h) is “decreased YAP activity”.
With `CC[C@H](C)[C@@H]1NC(=O)[C@@H](NC(=O)[C@@H](NC(=O)[C@@H]2CCCN2C(=O)[C@H](Cc2ccccc2)NC(=O)[C@H](Cc2c[nH]cn2)NC(=O)[C@@H](NC(=O)[C@@H](N)CC(=O)O)[C@@H](C)O)[C@@H](C)CC)CSSC[C@@H](C(=O)N[C@@H](CCCCN)C(=O)N[C@H](C(=O)O)[C@@H](C)O)NC(=O)[C@@H]2CSSC[C@@H]3NC(=O)[C@@H]4CSSC[C@H](NC(=O)[C@H](Cc5ccccc5)NC1=O)C(=O)N[C@@H](CSSC[C@H](NC(=O)[C@H](CCCCN)NC(=O)[C@H](CO)NC(=O)[C@H](CCCNC(=N)N)NC(=O)[C@H](Cc1c[nH]cn1)NC3=O)C(=O)NCC(=O)N[C@@H](CCSC)C(=O)N2)C(=O)NCC(=O)N4` [Hepcidin], the “prevention of bacterial dissemination” value in data set [1] (by limiting extracellular iron availability) is on record as “prevent bacterial dissemination by limiting extracellular iron availability”. In addition, in data set [1], the pharmacokinetics entry is “poor pharmacokinetics”.
As for ferric ammonium citrate, the “production and secretion of Areg, Fpn^flox/flox BMDMs, FAC” value with Areg (Fpn^flox/flox BMDMs, E. coli 12 h, FAC 100 μM, 20 h) was “promoted the production and secretion of Areg”. Moreover, the “activation of YAP signaling, Fpn^flox/flox BMDMs, FAC” value in the data set on YAP (Fpn^flox/flox BMDMs, FAC 100 μM, 20 h) was “significantly facilitated the activation of YAP signaling”.
Consider verteporfin, for which the “protein levels of macrophage-derived Areg (YAP inhibition)” value in the data set with Areg (BMDMs and supernatant, 12 h after E. coli infection) is “dramatically downregulated the protein levels of macrophage-derived Areg”.
